Experimental data: PMC4112162 (Biochimica et biophysica acta, 2014)

T1: hCBS (human cystathionine β-synthase) (Homo sapiens, UniProt P35520)
T1 sequence (P35520 1-551): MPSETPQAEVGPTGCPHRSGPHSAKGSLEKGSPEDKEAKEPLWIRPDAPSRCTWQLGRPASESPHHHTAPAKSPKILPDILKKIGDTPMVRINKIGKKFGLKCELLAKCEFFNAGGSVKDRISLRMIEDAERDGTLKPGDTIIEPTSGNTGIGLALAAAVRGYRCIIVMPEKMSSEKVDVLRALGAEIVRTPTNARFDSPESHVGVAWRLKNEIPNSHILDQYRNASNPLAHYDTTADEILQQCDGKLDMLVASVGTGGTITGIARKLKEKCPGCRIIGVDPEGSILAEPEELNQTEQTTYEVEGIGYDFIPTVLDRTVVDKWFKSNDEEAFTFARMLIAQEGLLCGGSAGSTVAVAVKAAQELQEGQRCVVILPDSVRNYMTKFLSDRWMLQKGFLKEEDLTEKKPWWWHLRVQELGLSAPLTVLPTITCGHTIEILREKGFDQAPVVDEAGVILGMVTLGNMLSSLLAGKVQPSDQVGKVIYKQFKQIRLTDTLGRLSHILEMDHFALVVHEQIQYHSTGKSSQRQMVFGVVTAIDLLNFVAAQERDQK

T2: Human cystathionine beta-synthase (human), P35520
T2 chain: T1 sequence (P35520 1-551)

B1: Human cystathionine beta-synthase, P35520 1-551 (enzyme)
chain: T1 sequence (P35520 1-551)

Tests used:
[1] = molecular target: T1, hCBS (human cystathionine β-synthase); assay: isothermal titration calorimetry, two independent types of sites model; assay type: binding
In short: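 Purified human CBS in 20 mM Hepes pH 7.4 titrated with SAM by ITC. Without salt: 8 μM tetramer, 50 injections of 0.7 mM SAM spaced 150 s. With 200 mM NaCl: 20 μM tetramer, 19 injections of 1.06 mM SAM spaced 250 s. Isotherms fitted to a two independent types of sites model; salt titrations repeated in four independent experiments.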

[2] = molecular target: T1, hCBS (human cystathionine β-synthase); assay: radioisotope CBS activity assay with L-[U-14C]serine; assay type: biochemical
[3] = molecular target: T2, Human cystathionine beta-synthase …; assay: dynamic light scattering; conditions: remark: other sources report otherwise

Molecule | Kd [1] | EC50 [2] | stoichiometry N [3]
C[S+](CC[C@H](N)C(=O)O)C[C@H]1O[C@@H](n2cnc3c(N)ncnc32)[C@H](O)[C@@H]1O (stereo partly drawn) [SAM] | 13 nM | 3700 ± 200 nM | 
B1 |  |  | 4
